Measurements taken from ChEMBL document CHEMBL3856201, “5,10b-Ethanophenanthridine amaryllidaceae alkaloids inspire the discovery of novel bicyclic ring systems with activity against drug resistant cancer cells” (2016).
Activity calls are given as the source filed them. No cut-off for these calls is given here.

Legend:
[1] = Antiproliferative activity against human MCF7 cells after 48 hrs by MTT assay; assay type: functional; conditions: MCF7, 48 h
How it was run: (§1)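 HeLa cells were cultured in DMEM + 10% FBS and MCF-7 cells in RPMI + 10% FBS, both at 37 °C under 5% CO2. Compounds were diluted from DMSO stocks and applied for 48 h. Viability was read by MTT relative to DMSO control. The value is the concentration reducing viability by 50%, ±SD from two independent experiments of 4 replicates each.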

[2] = Antiproliferative activity against human HeLa cells after 48 hrs by MTT assay; assay type: functional; how it was run: as §1
[3] = Antiproliferative activity against patient-derived paclitaxel-resistant NCI-H2073 cells after 48 to 96 hrs by MTT assay; assay type: functional; conditions: Homo sapiens
[4] = Antiproliferative activity against patient-derived paclitaxel-sensitive NCI-H1993 cells after 48 to 96 hrs by MTT assay; assay type: functional; conditions: Homo sapiens
[5] = Antiproliferative activity against human MES-SA cells after 48 to 96 hrs by MTT assay; assay type: functional
How it was run: (§2)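 Parent MES-SA and MES-SA/Dx5 uterine sarcoma cells were grown in RPMI-1640 with 10% FBS. The Dx5 line was kept in 500 nM doxorubicin after stepwise selection from 100 nM in twofold steps, about 2 passages per step. MTT assay used 0.001–100 µM compound for 48–96 h, with 0.1% DMSO and 1 µM phenyl arsine oxide controls. The ratio is the Dx5 GI50 divided by the parent GI50.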

[6] = Antiproliferative activity against human MES-SA/Dx5 cells after 48 to 96 hrs by MTT assay; assay type: functional; how it was run: as §2
[7] = Antiproliferative activity against drug-resistant human A549 cells up to 100 uM after 48 to 96 hrs by MTT assay relative to control; assay type: functional
How it was run: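 A549 cultures in RPMI with 10% heat-inactivated FBS were treated across a concentration range up to 100 µM, with phenyl arsine oxide as the nondiscriminate cytotoxic reference. Growth curves were read by MTT assay. Two independent experiments, each in 4 replicates.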

MES-SA = assay: Selectivity ratio of GI50 for human MES-SA/Dx5 cells to GI50 for human MES-SA cells; assay type: functional; how it was run: as §2
[8] = Antiproliferative activity against drug-resistant human U251 cells after 48 to 96 hrs by MTT assay; assay type: functional; conditions: U-251
How it was run: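 U251 cells were kept in 10% MEM with glutamine, gentamicin and penicillin-streptomycin at 37 °C and 5% CO2. After seeding they were grown 24–72 h and then given compounds at 0.001–100 µM (from 100 or 50 mM DMSO stocks) for 48–96 h. Viability was read by MTT. Vehicle control was 0.1% DMSO; 1 µM phenyl arsine oxide served as positive control. The result is the average 50%-viability-reducing concentration.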

[9] = Antiproliferative activity against drug-resistant human U87 cells after 48 to 96 hrs by MTT assay; assay type: functional, U-87MG ATCC; conditions: U-87 MG
How it was run: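 U87 cells grown in DMEM with glutamine, gentamicin and penicillin-streptomycin (37 °C, 95% humidity, 5% CO2) were seeded and then treated with 0.001–100 µM compound for 48–96 h. Readout was MTT. Controls were 0.1% DMSO and 1 µM phenyl arsine oxide. The value is the average concentration reducing viability 50%.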

[10] = Antiproliferative activity against drug-resistant human T98G cells after 48 to 96 hrs by MTT assay; assay type: functional
How it was run: (§3)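 MTT read-out. T98G and Hs683 cells were grown in DMEM with 10% FBS, glutamine, gentamicin and penicillin-streptomycin at 37 °C and 5% CO2. Compounds came from 100 or 50 mM DMSO stocks and were tested at 0.001–100 µM for 48–96 h. Controls were 0.1% DMSO (negative) and 1 µM phenyl arsine oxide (positive). The value is the mean concentration giving 50% viability loss; replicate number varied.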

[11] = Antiproliferative activity against drug-sensitive human Hs683 cells after 48 to 96 hrs by MTT assay; assay type: functional; conditions: Hs 683; how it was run: as §3
[12] = Antiproliferative activity against drug-resistant human U373 cells after 48 to 96 hrs by MTT assay; assay type: functional, U-373MG ATCC; conditions: U373 MG
How it was run: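 Culture was RPMI with 10% heat-inactivated FBS plus glutamine and antibiotics for U373 cells. Compound exposure was 0.001–100 µM for 48–96 h, with 0.1% DMSO and 1 µM phenyl arsine oxide as controls. The MTT assay gave the average concentration cutting viability by 50%; replicate numbers varied.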

[13] = Antiproliferative activity against drug-resistant human A549 cells after 48 to 96 hrs by MTT assay; assay type: functional
How it was run: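 A549 cells grown in RPMI with 10% heat-inactivated FBS, 4 mM glutamine and antibiotics at 37 °C under 5% CO2. Compounds came from 100 or 50 mM DMSO stocks and were tested at 0.001–100 µM for 48–96 h. Read-out was MTT. The value is the mean concentration giving 50% viability loss, with varied replicate numbers. Controls were 0.1% DMSO (negative) and 1 µM phenyl arsine oxide (positive).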

[14] = Antiproliferative activity against patient-derived TMZ-sensitive GBM 090909 cells after 48 to 96 hrs by MTT assay; assay type: functional; conditions: Homo sapiens
How it was run: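 Primary GBM neurosphere cultures came from resected patient tumour. Tissue was minced, dissociated with 100 U/mL collagenase in neurobasal medium for 30 min at 37 °C, filtered through 70 µm, spun at 200 × g for 5 min, and grown in ultra-low attachment wells in neurobasal medium with B27. Compounds were applied at 0.001–100 µM for 48–96 h. MTT gave the average 50%-viability concentration.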

NCI-H1993 = assay: Potentiation of paclitaxel-induced cytotoxicity against patient-derived paclitaxel-sensitive NCI-H1993 cells assessed as reduction in cell viability up to 100 uM after 96 hrs by Celltiter-Glo luminescent assay; assay type: functional, cell-based; conditions: Homo sapiens
How it was run: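 NCI-H1993 cells were seeded at 4×10^3 per well and grown 24 h. […] Viability was read by CellTiter-Glo luminescence. Predicted additivity was calculated by Bliss independence, Exy = Ex + Ey − ExEy.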

[15] = Antiproliferative activity against patient-derived TMZ-resistant GBM 031810 cells over-expressing MGMT after 48 to 96 hrs by MTT assay; assay type: functional; conditions: Homo sapiens
HeLa S3 = assay: Inhibition of translation in human HeLaS3 assessed as induction of intact polysomes at 50 uM after 1 hr by UV-based […] method; assay type: functional
How it was run: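 HeLa S3 cells were exposed to 50 µM compound for 1 h, then analysed by polysome profiling against a DMSO-treated control profile.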

SMILES	GI50 [1] [µM]	GI50 [2] [µM]	other results
COc1cc2c(cc1OCc1ccccc1)CN(C(=O)C(F)(F)F)CCC21C=CC(=O)C=C1	48	38	
O=C1C=C[C@]23CC[N@](Cc4c2ccc2c4OCO2)[C@H]3C1	73	61	
CC(=O)O[C@H]1C(=O)[C@@]2(C)[C@H]([C@H](OC(=O)c3ccccc3)[C@]3(O)C[C@H](OC(=O)[C@H](O)[C@@H](NC(=O)c4ccccc4)c4ccccc4)C(C)=C1C3(C)C)[C@]1(OC(C)=O)CO[C@@H]1C[C@@H]2O [PACLITAXEL]			GI50 [3]: 2.4 µM; GI50 [4]: 0.004 µM; GI50 [5]: 0.007 µM; GI50 [6]: 10 µM; inhibition (INH) [7]: 50%; RatioGI50 (MES-SA): >1000
O=C1C=CC2(C=C1)CCN(C(=O)C(F)(F)F)Cc1cccc(OCc3ccccc3)c12	14	11	
O=C1C=C[C@]23CC[N@](Cc4cc(OCc5ccccc5)c(OCc5ccccc5)cc42)[C@H]3C1	4	3	GI50 [8]: 5 µM; GI50 [9]: 5 µM; GI50 [5]: 2 µM; GI50 [10]: 7 µM; GI50 [11]: 6 µM; GI50 [6]: 7 µM; GI50 [12]: 7 µM; GI50 [13]: 4 µM
COc1cc2c(cc1OC)[C@@]13C=CC(=O)C[C@@H]1[N@](CC3)C2	> 100	64	
COc1cc2c(cc1OC(=O)c1ccccc1)C[N@@]1CC[C@@]23C=CC(=O)C[C@H]13	45	35	
C#CCCCC(=O)Oc1cc2c(cc1OC)[C@@]13C=CC(=O)C[C@@H]1[N@](CC3)C2	53	43	
CC[C@]1(O)C[C@@H]2CN(CCc3c([nH]c4ccccc34)[C@@](C(=O)OC)(c3cc4c(cc3OC)N(C)[C@H]3[C@@](O)(C(=O)OC)[C@H](OC(C)=O)[C@]5(CC)C=CCN6CC[C@]43[C@@H]65)C2)C1 [VINBLASTINE]			RatioGI50 (MES-SA): >1000
COc1cc2c(cc1O)C[N@@]1CC[C@@]23C=C/C(=N/O)C[C@H]13	> 100	> 100	
O=C1C=C[C@]23CC[N@](Cc4cc(OCc5ccccc5)ccc42)[C@H]3C1	14	8	
O=C1C=CC2(C=C1)CCN(C(=O)C(F)(F)F)Cc1cc(OCc3ccccc3)ccc12	40	16	
O=C1C=CC2(C=C1)CCN(C(=O)C(F)(F)F)Cc1c2sc2ccccc12	7	10	GI50 [8]: 4 µM; GI50 [3]: 50 µM; GI50 [4]: 12 µM; GI50 [14]: 7 µM; Activity (NCI-H1993): Active; GI50 [9]: 6 µM; GI50 [5]: 5 µM; GI50 [10]: 15 µM; GI50 [11]: 5 µM; GI50 [6]: 5 µM; GI50 [12]: 7 µM; GI50 [15]: 8 µM
O=C1C=CC2(C=C1)CCN(C(=O)C(F)(F)F)Cc1cc3c(cc12)OCO3	30	24	
O=C1C=CC2(C=C1)CCN(C(=O)C(F)(F)F)Cc1c2ccc2c1OCO2	> 100	> 100	
COc1cc2c(cc1O)CN(C(=O)C(F)(F)F)CCC21C=CC(=O)C=C1	> 100	> 100	
CO[C@@H]1C=C[C@@]23c4cc5c(cc4CN(C[C@@H]2O)[C@H]3C1)OCO5			inhibition (HeLa S3): Active

SMILES	GI50 [1] [µM]	GI50 [2] [µM]	other results
COc1cc2c(cc1OC(C)=O)C[N@@]1CC[C@@]23C=CC(=O)C[C@H]13	> 100	> 100	
COc1cc2c(cc1OCc1ccccc1)[C@@]13C=CC(=O)C[C@@H]1[N@](CC3)C2	17	17	
COc1cc2c(cc1OCc1ccccc1)C[N@@]1CC[C@@]23C=CC(=O)C[C@H]13	15	12	
COc1cc2c(cc1OCc1ccccc1)C1(C=CC(=O)C=C1)CCN(C(=O)C(F)(F)F)C2	34	34	
O[C@H]1[C@H]2c3cc4c(cc3CN3CCC(=C[C@@H]1O)[C@H]23)OCO4			inhibition (HeLa S3): Active
O=C1C=CC2(C=C1)CCN(C(=O)C(F)(F)F)Cc1cc3c(cc12)OCCO3	34	21	
Cn1nnc2c(C(N)=O)ncn2c1=O [TEMOZOLOMIDE]			GI50 [14]: 50 µM; GI50 [15]: > 1000 µM
O=C1C=C[C@]23CC[N@](Cc4ccsc42)[C@H]3C1	12	8	
O=C1C=C[C@]23CC[N@](Cc4cscc42)[C@H]3C1	44	25	
O=C1C=C[C@]23CC[N@](Cc4cccc(OCc5ccccc5)c42)[C@H]3C1	11	7	
O=C1C=C[C@]23CC[N@](Cc4cc5c(cc42)OCO5)[C@H]3C1	24	25	
O=C1C=CC2(C=C1)CCN(C(=O)C(F)(F)F)Cc1cc(OCc3ccccc3)c(OCc3ccccc3)cc12	25	17	
COc1cc2c(cc1O)C[N@@]1CC[C@@]23C=CC(=O)C[C@H]13	> 100	> 100	
COc1cc([C@@H]2c3cc4c(cc3[C@H](O)[C@H]3COC(=O)[C@H]23)OCO4)cc(OC)c1OC [PODOFILOX]			inhibition (INH) [7]: 50%
O[C@H]1C=C[C@@]23c4cc5c(cc4CN(C[C@@H]2O)[C@H]3C1)OCO5			GI50 [8]: 41 µM; GI50 [9]: 38 µM; GI50 [10]: 99 µM; GI50 [11]: 27 µM; GI50 [12]: 53 µM
O=C1C=C[C@]23CC[N@](Cc4cc5c(cc42)OCCO5)[C@H]3C1	19	13	
COc1cc2c(cc1OC)C1(C=CC(=O)C=C1)CCN(C(=O)C(F)(F)F)C2	> 100	83	
